# In ChEMBL document CHEMBL3046065, “Metabolites of the fungistatic agent 2β-methoxyclovan-9α-ol by Macrophomina phaseolina” (J Agric Food Chem, 2011):
# How the values were obtained:
# Botrytis cinerea = experiment: Antifungal activity against Botryotinia fuckeliana KUCC 869 assessed as growth inhibition at 200 ug/ml at 27 to 29 degC after 7 days by agar tube dilution method; format: functional; settings: KUCC 869, 168 h, read-out: GI
# Summary of the method: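 Agar tube dilution against B. cinerea isolated from infected strawberries. Compounds were taken from 1 mg/mL DMSO stocks into unsolidified Sabouraud agar at 200 μg/mL final. The agar was set as slants and inoculated with 4 mm plugs from 7-day-old culture, then incubated 7 days at 27–29 °C. Linear growth (mm) was measured and % inhibition calculated against control. Miconazole served as standard.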
# Macrophomina phaseolina [1] = experiment: Drug metabolism in Macrophomina phaseolina KUCC 730 assessed as transformation to oxidative metabolite, clovan-2-beta, 9-alpha-diol at 600 mg at 29 degC after 6 days by TLC analysis; format: ADME, organism-based; settings: in vivo, 144 h
# Summary of the method: (§1)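 Fungus kept on Sabouraud dextrose agar slants at 4 °C. Medium per 3 L water: glucose 30 g, peptone 15 g, yeast extract 15 g, KH2PO4 15 g, NaCl 15 g, glycerol 30 mL. Adjusted to pH 7.0 and autoclaved. Substrate in acetone, 20 mg per 100 mL flask, added to 24 h stage II cultures. Shaken at 200 rpm, 29 °C, 6 days. Daily TLC monitoring. Substrate-only and fungus-only controls were run.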
# Macrophomina phaseolina [2] = experiment: Drug metabolism in Macrophomina phaseolina KUCC 730 assessed as transformation to oxidative metabolite, clovan-2-beta, 13-diol-9-one at 600 mg at 29 degC after 6 days by TLC analysis; format: ADME, organism-based; settings: in vivo, 144 h; summary of the method: as §1
# Macrophomina phaseolina [3] = experiment: Drug metabolism in Macrophomina phaseolina KUCC 730 assessed as transformation to oxidative metabolite, clovan-2-beta, 9-beta-diol at 600 mg at 29 degC after 6 days by TLC analysis; format: ADME, organism-based; settings: in vivo, 144 h; summary of the method: as §1
# Macrophomina phaseolina [4] = experiment: Drug metabolism in Macrophomina phaseolina KUCC 730 assessed as transformation to oxidative metabolite, 2-beta-methoxyclovan-9-alpha-13-diol at 600 mg at 29 degC after 6 days by TLC analysis; format: ADME, organism-based; settings: in vivo, 144 h; summary of the method: as §1
# Macrophomina phaseolina [5] = experiment: Drug metabolism in Macrophomina phaseolina KUCC 730 assessed as transformation to oxidative metabolite, clovan-2-beta, 9-beta, 13-triol at 600 mg at 29 degC after 6 days by TLC analysis; format: ADME, organism-based; settings: in vivo, 144 h; summary of the method: as §1
# Macrophomina phaseolina [6] = experiment: Drug metabolism in Macrophomina phaseolina KUCC 730 assessed as transformation to oxidative metabolite, 2-beta-methoxyclovan-9-one at 600 mg at 29 degC after 6 days by TLC analysis; format: ADME, organism-based; settings: in vivo, 144 h; summary of the method: as §1
SMILES,inhibition of growth at 200 µg/mL (Botrytis cinerea) [%],other results
CC1(C)C[C@H](O)[C@]23CC[C@H](O)[C@@](C)(CC[C@@H]12)C3,32,
CO[C@H]1CC(C)(C)[C@@H]2CC[C@@]3(C)C[C@]12CC[C@H]3O [2BETA-METHOXYCLOVAN-9ALPHA-OL],81,Drug metabolism (Macrophomina phaseolina [1]): Active; Drug metabolism (Macrophomina phaseolina [2]): Active; Drug metabolism (Macrophomina phaseolina [3]): Active; Drug metabolism (Macrophomina phaseolina [4]): Active; Drug metabolism (Macrophomina phaseolina [5]): Active; Drug metabolism (Macrophomina phaseolina [6]): Active
CC1(C)C[C@H](O)[C@]23CC[C@@H](O)[C@@](C)(CC[C@@H]12)C3 [CLOVANEDIOL],59,
C[C@@]12CC[C@H]3[C@](C)(CO)C[C@H](O)[C@@]3(CC[C@@H]1O)C2,11,
C[C@@]12CC[C@H]3[C@](C)(CO)C[C@H](O)[C@@]3(CCC1=O)C2,8,
CO[C@H]1CC(C)(C)[C@@H]2CC[C@@]3(C)C[C@]12CCC3=O,71,
CO[C@H]1C[C@@](C)(CO)[C@@H]2CC[C@@]3(C)C[C@]12CC[C@H]3O,17,
